Test results from ChEMBL document CHEMBL4043299, “Repurposing a Library of Human Cathepsin L Ligands: Identification of Macrocyclic Lactams as Potent Rhodesain and Trypanosoma brucei Inhibitors” (J Med Chem, 2018).

How the values were obtained:
Rhodesain = Rhodesain (Trypanosoma brucei rhodesiense, UniProt Q95PM0); experiment: Inhibition of Trypanosoma brucei rhodesiense rhodesain using Cbz-Phe-Arg-AMC as substrate by fluorimetric method
Method in brief: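 Fluorescence-based protease assay. IC50 was converted to Ki by the Cheng-Prusoff equation. Values are the average of two measurements, each run in duplicate.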

Procathepsin L = Procathepsin L (Homo sapiens, UniProt P07711); experiment: Inhibition of human CatL using Cbz-Phe-Arg-AMC as substrate measured over 30 mins by fluorimetric method
[1] = Selectivity index, ratio of Ki for human CatL to Ki for Trypanosoma brucei rhodesiense rhodesain
Method in brief: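 Ki from IC50 via Cheng–Prusoff in fluorescence-based protease assay; index = Ki(hCatL)/Ki(RD); Ki as average of two measurements, each in duplicate.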

[2] = system: Trypanosoma brucei rhodesiense; experiment: Antitrypanosomal activity against bloodstream form of Trypanosoma brucei rhodesiense STIB 900 assessed as parasite growth inhibition after 72 hrs by Alamar blue assay; format: functional
Method in brief: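 T. b. rhodesiense STIB900 bloodstream trypomastigotes; cell-growth inhibition read by Alamar blue; IC50 as average of at least 2 measurements.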

L6 = experiment: Cytotoxicity against rat L6 cells after 72 hrs by Alamar blue assay; format: cell-based
Method in brief: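 Rat skeletal myoblast L6 cells, growth inhibition; IC50 as average of at least 2 measurements.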

[3] = Selectivity index, ratio of IC50 for rat L6 cells to IC50 for bloodstream form of Trypanosoma brucei rhodesiense STIB 900; format: toxicity; settings: for selectivity ratio: L6 cells, read-out: Ratio IC50
Method in brief: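 Ratio of L6 cell IC50 to T. b. rhodesiense STIB900 trypomastigote IC50.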

[4] = Trypanosoma brucei, STIB 900, 72 h

Chain of Rhodesain (Q95PM0 whole entry): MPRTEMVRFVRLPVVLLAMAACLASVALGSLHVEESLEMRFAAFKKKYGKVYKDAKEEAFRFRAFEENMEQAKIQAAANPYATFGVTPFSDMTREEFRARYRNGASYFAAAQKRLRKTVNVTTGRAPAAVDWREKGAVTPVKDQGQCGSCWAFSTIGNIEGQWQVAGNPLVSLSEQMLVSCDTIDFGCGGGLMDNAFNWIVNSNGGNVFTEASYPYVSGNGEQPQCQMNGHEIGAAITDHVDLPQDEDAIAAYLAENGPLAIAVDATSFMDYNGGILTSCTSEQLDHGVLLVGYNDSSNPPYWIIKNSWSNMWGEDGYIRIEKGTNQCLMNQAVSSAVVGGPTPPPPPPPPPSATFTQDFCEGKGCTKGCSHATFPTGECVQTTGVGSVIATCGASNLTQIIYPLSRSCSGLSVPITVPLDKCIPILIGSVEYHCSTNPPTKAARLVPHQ
Chain of Procathepsin L (P07711 whole entry): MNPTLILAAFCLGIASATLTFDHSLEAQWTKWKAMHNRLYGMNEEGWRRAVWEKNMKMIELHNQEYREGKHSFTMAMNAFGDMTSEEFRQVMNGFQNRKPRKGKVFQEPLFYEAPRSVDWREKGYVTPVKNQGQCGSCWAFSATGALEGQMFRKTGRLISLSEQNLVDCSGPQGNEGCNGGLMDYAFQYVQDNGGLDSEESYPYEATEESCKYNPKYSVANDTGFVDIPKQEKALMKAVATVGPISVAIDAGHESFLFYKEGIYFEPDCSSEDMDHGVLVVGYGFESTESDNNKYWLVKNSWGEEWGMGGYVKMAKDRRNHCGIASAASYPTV

Row | Structure (SMILES) | Ki (Rhodesain) [nM] | Ki (Procathepsin L) [nM] | Ratio Ki [1] | IC50 [2, 4] [nM] | IC50 (L6; Rattus norvegicus, L6, 72 h) [nM] | selectivity ratio [3] | Ratio IC50 [3] | IC50 [2] [nM] | IC50 (L6; l6) [nM]
1 | CC(C)(C)c1cc2nn1CC/C=C/COc1ccc(cc1Cl)C[C@@H](C(=O)NC1(C#N)CC1)NC2=O | 18 | 2.3 | 0.1 | 0.6 | 38500 | 64200 |  |  | 
2 | N#CC1(NC(=O)[C@@H]2Cc3ccc(c(Cl)c3)OC/C=C/COc3cc(-c4cnn(C(F)F)c4)ccc3C(=O)N2)CC1 (mixture of isomers) | 5.4 | 7.4 | 1.4 | 336 | 44300 | 132 |  |  | 
3 | CS(=O)(=O)c1ccc2c(c1)C(=O)N[C@H](C(=O)NC1(C#N)CC1)Cc1ccc(c(Cl)c1)OC/C=C/CO2 | 6.1 | 3.7 | 0.6 | 332 | > 100000 |  |  |  | 
4 | N#CC1(NC(=O)[C@@H]2Cc3ccc(c(Cl)c3)OC/C=C/CCn3nc(cc3-c3ccccc3)C(=O)N2)CC1 | 5.2 | 55.7 | 11 | 0.6 | 40000 | 66700 |  |  | 
5 | N#CC1(NC(=O)[C@@H]2Cc3ccc(c(-c4cccnc4)c3)OCCCCOc3cc(C(F)(F)F)ccc3C(=O)N2)CC1 | 751 | 824 | 1.1 | 18 | 72200 | 4010 |  |  | 
6 | CS(=O)(=O)c1ccc2c(c1)C(=O)N[C@H](C(=O)NC1(C#N)CC1)Cc1ccc(c(Cl)c1)OC[C@H]1O[C@@H]1CO2 (mixture of isomers) | 135 | 4.6 | 0.03 | 16900 | 84700 | 5 |  |  | 
7 | N#CC1(NC(=O)[C@@H]2Cc3ccc(c(-c4cncnc4)c3)OCCCCOc3cc(C(F)(F)F)ccc3C(=O)N2)CC1 | > 20000 | 6390 |  | 509 | > 100000 |  |  |  | 
8 | N#CC1(NC(=O)[C@@H]2Cc3ccc(c(Cl)c3)OCC#CCOc3c(F)cc(F)cc3C(=O)N2)CC1 (single isomer, unassigned; atropisomer 1) [listing 1 of 2 here] | 80.6 | 24.1 |  | 8 | 45600 |  | 5700 |  | 
9 | N#CC1(NC(=O)[C@@H]2Cc3ccc(c(Cl)c3)OC/C=C/Cn3cccc(c3=O)C(=O)N2)CC1 | > 20000 | > 20000 |  | 47800 | > 100000 |  |  |  | 
10 | Cn1cc(-c2cc3ccc2OCCCCOc2cc(C(F)(F)F)ccc2C(=O)N[C@H](C(=O)NC2(C#N)CC2)C3)cn1 | 870 | 676 | 0.8 | 19 | > 100000 |  |  |  | 
11 | N#CC1(NC(=O)[C@@H]2Cc3ccc(c(Cl)c3)OCC#CCOc3c(F)cc(F)cc3C(=O)N2)CC1 (single isomer, unassigned; atropisomer 2) [listing 1 of 2 here] |  |  | 0.3 |  |  |  |  |  | 
12 | N#CC1(NC(=O)[C@@H]2Cc3ccc(c(Cl)c3)OCC#CCOc3c(F)cc(F)cc3C(=O)N2)CC1 (single isomer, unassigned; atropisomer 1) [listing 2 of 2 here] |  |  | 0.3 |  |  |  |  |  | 
13 | N#CC1(NC(=O)[C@@H]2Cc3ccc(c(-c4cccnc4)c3)OCCCCOc3ccccc3C(=O)N2)CC1 | 837 | 997 | 1.2 | 1930 | > 100000 |  |  |  | 
14 | N#CC1(NC(=O)[C@@H]2Cc3ccc(c(Cl)c3)OCC#CCOc3c(F)cc(F)cc3C(=O)N2)CC1 (single isomer, unassigned; atropisomer 2) [listing 2 of 2 here] | 4.8 | 1.2 |  |  |  |  | 11775 | 4 | 47100
15 | N#CC1(NC(=O)[C@@H]2Cc3ccc(c(I)c3)OC/C=C/COc3ccccc3C(=O)N2)CC1 | 2.5 |  |  |  |  |  |  |  | 
16 | Cc1cc2nn1CC/C=C/COc1ccc(cc1Cl)C[C@@H](C(=O)NC1(C#N)CC1)NC2=O (mixture of isomers) | 52.4 | 40.3 | 0.8 | 6 | > 100000 |  |  |  | 
17 | N#CC1(NC(=O)[C@@H]2Cc3ccc(c(Cl)c3)OC/C=C/COc3ccccc3C(C(F)(F)F)N2)CC1 (some centres undefined) | 258 | 443 |  | 9500 |  |  |  |  | 
